The values that follow come from ChEMBL document CHEMBL3112569, “3-Ketone-4,6-diene ceramide analogs exclusively induce apoptosis in chemo-resistant cancer cells” (Bioorg Med Chem, 2014).

Assay [1] in a line: Induction of apoptosis in human MCF-7TN-R cells assessed as caspase-9 activation at 2 times IC50 determined from MTT assay after 24 hrs by caspase Glo 9 assay relative to vehicle-treated control. Type of assay: functional. The method, boiled down:
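MCF-7TN-R cells at 7500–10,000 per well in phenol-free DMEM adhered 24 h, then exposed 24 h at twice the MTT-derived IC50. Caspase-9 activity read by Caspase-Glo 9 luminescence, relative to DMSO vehicle. Triplicate on three occasions.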
For orientation: Tetrazolium assays rely on reduction of a dye to a coloured formazan, in cell work by metabolically active cells.

Assay [2] is described as follows: Cytotoxicity against human MCF7/DX cells assessed as cell viability after 72 hrs by CellTiter-Glo luminescence assay. Type of assay: functional, cell-based. In a few lines:
(§1)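 Cells grown overnight at 4000 per well in RPMI-1640 with 10% FBS, then treated with analogs for 72 h. Viability measured as luminescent ATP after incubation with CellTiter-Glo reagent. Three independent experiments.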
On the technique in general: In ATP-based viability assays light output follows the ATP content of the culture.

Assay [3] has as its system MCF7. As to the kind of experiment: Cytotoxicity against human MCF7 cells assessed as cell viability after 72 hrs by CellTiter-Glo luminescence assay. The format is functional, cell-based. As to conditions: MCF7, 72 h. In a few lines:
as §1

Assay [4] in a line: (§2) Induction of apoptosis in human MCF-7TN-R cells at 2 times IC50 determined from MTT assay after 24 hrs by ELISA relative to control. The format is functional. The method, boiled down: (§3)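 MCF-7TN-R cells at 7500–10,000 per well in phenol-free DMEM adhered 24 h, then treated 24 h at twice the MTT-derived IC50. DNA fragmentation read with cell death detection ELISA. Normalized to MTT viability on the same plate, duplicate on three occasions.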

Assay [5] relates to MDA-MB-231. As to the kind of experiment: Cytotoxicity against human MDA-MB-231 cells assessed as colony formation after 10 to 12 days by crystal violet staining assay. The format is functional, cell-based. In a few lines: (§4)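 Colony formation: 1000 cells per well in 10% DMEM, 24 h adhesion, then graded analog dilutions until colonies formed (generally 10–12 days). Fixed in 3% glutaraldehyde 30 min, stained 40 min with 0.2% crystal violet/20% methanol. Colonies over 30 cells hand-counted, normalized to DMSO control, IC50 from dose–response fit.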

A further assay relates to OVCAR-8. As to the kind of experiment: Cytotoxicity against human OVCAR8 cells assessed as cell viability after 72 hrs by CellTiter-Glo luminescence assay. Type of assay: functional, cell-based. As to conditions: OVCAR-8, 72 h. In a few lines: as §1
Assay [6] in a line: Cytotoxicity against human MCF-7TN-R cells assessed as colony formation after 10 to 12 days by crystal violet staining assay. The format is functional, cell-based. The method, boiled down:
as §4

Assay [7] deals with T1, Ceramide glucosyltransferase (Homo sapiens) (UniProt Q16739).
T1 sequence (whole entry): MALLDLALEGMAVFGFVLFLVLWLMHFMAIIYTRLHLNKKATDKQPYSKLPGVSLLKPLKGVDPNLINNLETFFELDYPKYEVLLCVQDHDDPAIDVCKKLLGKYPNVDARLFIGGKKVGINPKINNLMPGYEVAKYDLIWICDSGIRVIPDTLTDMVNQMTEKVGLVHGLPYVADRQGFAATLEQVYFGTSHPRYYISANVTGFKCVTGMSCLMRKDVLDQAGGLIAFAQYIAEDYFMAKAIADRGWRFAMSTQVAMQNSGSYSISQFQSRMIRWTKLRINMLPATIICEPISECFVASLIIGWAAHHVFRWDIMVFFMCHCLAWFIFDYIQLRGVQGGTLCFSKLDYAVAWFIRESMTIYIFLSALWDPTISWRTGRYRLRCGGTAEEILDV
The assay can be described thus: Inhibition of GCS in human OVCAR8 cells assessed as decrease in ratio of glucosylceramide to ceramide level at IC50 after 4 hrs by TLC assay. Type of assay: cell-based. As to conditions: OVCAR-8.

Assay [8] can be described thus: Cytotoxicity against human MCF-7TN-R cells assessed as cell viability after 24 hrs by MTT assay. Type of assay: functional, cell-based. The method, boiled down: (§5)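 Cells seeded at 7500–10,000 per well in phenol-free DMEM and allowed 24 h to adhere. Exposed to graded analog concentrations (1 to 100 μM) for 24 h, then MTT added for 3–4 h. Formazan dissolved in 20% SDS/50% DMF for 24 h, absorbance read at 550 nm. Expressed as % of DMSO vehicle, run in quadruplicate on three occasions, IC50 from dose–response fit.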

Assay [9] relates to MCF7. The assay can be described thus: Cytotoxicity against human MCF7 cells assessed as colony formation after 10 to 12 days by crystal violet staining assay. The format is functional, cell-based. The method, boiled down:
as §4

The target in assay [10] is T1, Ceramide glucosyltransferase (Homo sapiens). The assay can be described thus: Inhibition of GCS in human NCI/ADR-RES cells assessed as decrease in ratio of glucosylceramide to ceramide level at IC50 after 4 hrs by TLC assay. Type of assay: cell-based.
Assay [11] concerns MCF7. The assay can be described thus: Cytotoxicity against human MCF7 cells assessed as cell viability after 24 hrs by MTT assay. Type of assay: functional, cell-based. As to conditions: MCF7, 24 h. The method, boiled down: as §5
In assay [12] the test system is MDA-MB-231. The assay can be described thus: Cytotoxicity against human MDA-MB-231 cells assessed as cell viability after 24 hrs by MTT assay. Type of assay: functional, cell-based. As to conditions: MDA-MB-231, 24 h. In a few lines: as §5
Another assay deals with NCI/ADR-RES. The assay can be described thus: Cytotoxicity against human NCI/ADR-RES cells assessed as cell viability after 72 hrs by CellTiter-Glo luminescence assay. Type of assay: functional, cell-based. In a few lines:
as §1

For another assay, the species on record is Homo sapiens. Described as §2. Type of assay: functional. In a few lines: as §3
A short description of assay [13]: Cytotoxicity against human MCF-7TN-R cells assessed as cell viability after 24 to 48 hrs by MTT assay. Type of assay: functional, cell-based.

Calls of active or inactive are those of the source. No cut-off for these calls is given here.

One may read the IC50 as the concentration needed to halve the response being measured. `CCCCCCCCCC/C=C/C=C/C(=O)[C@H](CO)NC(=O)Cc1ccccc1`: the “fold change (FC)” value turned out to be 3.59 in [1] and 4.3 in assay [4]. The IC50 in assay [2] amounted to 3.92 µM; with MCF7 [3], 3.92 µM; in the assay on MDA-MB-231 [5] it was 1.4 µM; in the assay with OVCAR-8, 7.82 µM; in [6], 1.81 µM; in assay [8] it was 4.26 µM. The IC50 in the assay with MCF7 [9] came out at 3.4 µM; in the assay on MCF7 [11], 22 µM; with MDA-MB-231 [12], 161 µM; with NCI/ADR-RES, 4.92 µM. Moreover, the Ratio in assay [7] is 0.6; in [10], 1.

For `CCCCCCCCCC/C=C/C=C/[C@@H](O)[C@@H]1COC(C)(C)N1C(=O)OC(C)(C)C`, the IC50 in the assay with MDA-MB-231 [5] came out at 3.17 µM; in assay [6], 5.19 µM; in assay [8], 9.91 µM; in the assay with MCF7 [9] it was 5.69 µM; with MCF7 [11], 26.4 µM; with MDA-MB-231 [12] it was 75.2 µM.

Turning to `CCCCCCCCCCCCC/C=C/[C@@H](O)[C@H](CO)NC(=O)CCCCCCC`, the “fold change (FC)” value in assay [1] stood at 1.18. In addition, the result in the assay listed under Homo sapiens was Active.

As for `CCCCCCCCCC/C=C/C=C/C(=O)[C@@H]1COC(C)(C)N1C(=O)OC(C)(C)C`, the “fold change (FC)” value is 1.86 in assay [1] and 3.09 in [4]. The IC50 with MDA-MB-231 [5] came to 1.45 µM; in assay [6] it was 1.85 µM; in assay [8], 4.05 µM; in the assay with MCF7 [9], 5.07 µM; in the assay on MCF7 [11] it was 3.91 µM; with MDA-MB-231 [12], 17.2 µM.

As for `CCCCCCCCCCCCCCNC(=O)[C@H](CO)/N=C/c1ccccc1`, the half-inhibitory concentration (IC50) in [2] amounted to 10.1 µM; with MCF7 [3], 14.1 µM; with OVCAR-8 it was 16.3 µM; in the assay on NCI/ADR-RES, 13.8 µM. Besides, the Ratio in [7] came to 0.9; in [10] it was 0.8.

As to `CCCCCCCCCCCCC/C=C/[C@@H](O)[C@H](CO)NC(=O)Cc1ccccc1`, the IC50 was 1.59 µM in the assay on MDA-MB-231 [5]; 5.62 µM in [6]; 4.74 µM in assay [8]; 4.18 µM with MCF7 [9]; 37.3 µM in the assay on MCF7 [11]; 51.2 µM in the assay with MDA-MB-231 [12].

As to `CCCCCCCCCCC/C=C/C=C/[C@@H](O)[C@H](CO)NC(=O)CCCCCCC`, in assay [13], the IC50 stood at 11.3 µM.

With `CCCCCCCCCCCCCCNC(=O)[C@H](CO)NC(=O)Cc1ccccc1`, the IC50 with MDA-MB-231 [5] was 17.6 µM; in [6] it was 10.1 µM; in assay [8] it was 29 µM; in the assay on MCF7 [9], 10.2 µM; with MCF7 [11], 234 µM.
